Results on 3 compounds are retold here after ChEMBL document CHEMBL1124826, “Novel prodrugs which are activated to cytotoxic alkylating agents by carboxypeptidase G2” (1990).

Format in all cases: functional
Holding throughout (conditions): read-out: ID50 (the source's name)

In experiment [1] the test system is JAR. The experiment in a line: The compound was tested for cytotoxicity against human JAR, choriocarcinoma cell line. The essentials:
(§1)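 JAR and LS174T cells (5×10^4 mL⁻¹, DMEM) exposed to compound at 0.5-800 μM, with no enzyme added. Solutions were freshly made and adjusted to pH 7.4. Dosing was repeated at the same concentration three times, 24 h apart. Duplicates. Viability was counted by hemocytometer 24 h after the last dose, relative to untreated controls.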

Experiment [2] relates to JAR. The experiment in a line: The compound along with CPG2 was tested for cytotoxicity against human JAR, choriocarcinoma cell line. The essentials:
(§2)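 JAR and LS174T cells (5×10^4 mL⁻¹, DMEM) exposed to prodrug at 0.5-800 μM, freshly made and adjusted to pH 7.4. Dosing was repeated at the same concentration three times, 24 h apart. CPG2 at 6 units mL⁻¹ final was added with each dose to generate active drug in situ. Duplicates. Viability was counted by hemocytometer 24 h after the last dose, relative to untreated controls.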

For experiment [3], the system named is LS174T. The experiment is described as follows: The compound was tested for cytotoxicity against human LS174T,colorectal cell line. Summed up:
as §1

Experiment [4] relates to LS174T. The experiment is described as follows: The compound along with CPG2 was tested for cytotoxicity against human LS174T,colorectal cell line. Summed up:
as §2

Turning to `CS(=O)(=O)OCCN(CCOS(C)(=O)=O)c1ccc(C(=O)NC(CCC(=O)O)C(=O)O)cc1` (configuration not stated), the IC50 in experiment [1] is greater than 800 µM; in experiment [2], 60 µM; in experiment [3], 800 µM; in experiment [4], 65 µM.
The matching figures for `CS(=O)(=O)OCCN(CCCl)c1ccc(C(=O)NC(CCC(=O)O)C(=O)O)cc1` (configuration not stated): 630 µM, 10 µM, 285 µM and 10 µM.
The matching figures for `O=C(O)CCC(NC(=O)c1ccc(N(CCCl)CCCl)cc1)C(=O)O` (configuration not stated): greater than 800 µM, 8 µM, greater than 800 µM and 25 µM.
